Experimental data: PubChem BioAssay
Inconclusive results are not listed. The source made the active and inactive calls.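 How the source made its calls, unless noted: active means viability increase at or above a cutoff of the median across tested compounds plus 3 SD (cut at about 8.5% in these data, passing the limit was not always enough); inconclusive means some gains above the cutoff, reason not given; inactive means the rest.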

Experiments:
[1] = OD615 S. cerevisiae growth inhibition, permissive medium, pilot counter-assay, permissive growth control for S. cerevisiae lifespan shortening project (AID 705;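 active means growth inhibition above 25% in both replicates, a cutoff set 3 SD above the mean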); details: OD615, 24 h, at 10 µM, hits give high values
Procedure, shortened: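 System: Engineered DeaD yeast | Buffer or medium: SC raffinose/galactose permissive medium | Doses: 10 µM single dose, 0.25% DMSO | Times: 24 h exposure, 30 °C | Measured by: OD615 turbidity read | Read-out: Yeast growth inhibition indicated by reduced 24 h OD615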

[2] = Restrictive medium S. cerevisiae growth inhibition, OD615, pilot screen of yeast lifespan reduction project, restrictive growth control (AID 706;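 active means growth inhibition above a set limit, 3 SD over mean compound inhibition, in both replicates, cut at about 43% in these data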;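 further: modified DeaD lifespan yeast strain shifted to restrictive glucose medium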); details: OD615, 48 h, at 10 µM, hits give high values
Procedure, shortened: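 Assay system: engineered S. cerevisiae DeaD strain; Buffer or medium: CSMM-D glucose medium; Dosing: 10 µM compound, 0.25% DMSO; Times: cell pre-growth 4 h, compound exposure 48 h, 30 °C; Detection: absorbance (optical density) measured at 615 nm.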

[3] = viability gain of MRP-1-high H69AR cells under doxorubicin, pilot screen, MRP-1 activator project, CellTiter-Glo, duplicate (AID 807); details: H69AR viability with doxorubicin, CellTiter-Glo luminescence; at 10 µM; hits give high values;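 further: compound pretreatment 18-22 h then 72 h combined with doxorubicin; 0% = doxorubicin alone and 100% = vehicle without doxorubicin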
[4] = growth suppression of PTEN-deleted HCT116, pilot screen, cell-based, HCT116 clonal line, CellTiter-Glo (AID 824;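 active means viability at or below 27.92% in each of two runs, the all-compound median minus 4 SD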;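 further: 0% = 20 µM Hyamine control and 100% = vehicle cell control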); details: 60 h, at 10 µM, hits give low values
[5] = inhibitors of the yeast RAM network, pilot screen, dse1pr::URA3 reporter, 5-FOA selection (AID 869;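 active means inhibition over a set limit, the all-compound mean plus 3 SD, in both replicate runs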;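 further: 0% = DMSO wells with no growth and 100% = 10 µM 1-NA-PP1 with full growth; RAM network block rescues cells from 5-FOA so hits raise OD615 growth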); details: S. cerevisiae dse1pr::URA3 5-FOA growth, OD615, 2 d; at 10 µM; hits give high values; strain carries analog-sensitive mutant Cbk1 kinase
[6] = RAM signaling pathway blockade in yeast – S. cerevisiae, Pdr1DBD-CYC8 efflux-inhibited sensitized strain, primary screen (AID 1298;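 active means RAM network inhibition above 8.4% in each of two replicates, 3 SD over the compound average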;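 further: 0% = DMSO untreated cells without growth and 100% = 10 µM 1-NA-PP1 full growth; higher means more yeast growth rescued from 5-FOA killing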); details: S. cerevisiae cbk1-as DSE1-URA3 strain, 5-FOA growth OD615, 2 d; at 50 µM; hits give high values

CCOc1cc(C2NC(=O)NC(C)=C2C(=O)OC(C)CC)cc(Br)c1O (stereo not drawn)
inactive: growth inhibition [1] -4.09% | growth inhibition [2] -10.5% | viability increase [3] -1.01% | viability [4] 91.2% | inhibition [5] 2.17% | RAM network inhibition [6] 2.16%

CCN(CC)C(=O)C(C)N(C#N)c1nc(NC(C)C)nc(NC(C)C)n1 (stereo not drawn)
inactive: growth inhibition [1] -9.32% | growth inhibition [2] -0.315% | viability increase [3] -3.7% | viability [4] 101% | inhibition [5] 0.715% | RAM network inhibition [6] 2.25%

O=C(CCCOc1ccccc1)N1CCCc2ccccc21
inactive: growth inhibition [1] -0.835% | growth inhibition [2] -2.99% | viability increase [3] -2.01% | viability [4] 92.2% | inhibition [5] 0.825% | RAM network inhibition [6] 2.37%

CCCC(=O)c1cc(F)c(N2CCN(CCC#N)CC2)cc1C
inactive: growth inhibition [1] -9.06% | growth inhibition [2] -15.5% | viability increase [3] -0.66% | viability [4] 93.6% | inhibition [5] 2.97% | RAM network inhibition [6] 3.23%

COc1ccc(CCNC(=O)CN(c2ccc(OC)c(OC)c2)S(C)(=O)=O)cc1OC
inactive: growth inhibition [1] -1.96% | growth inhibition [2] -7.65% | viability increase [3] 0.32% | viability [4] 106% | inhibition [5] 0.98% | RAM network inhibition [6] 1.49%

CCNc1nc(NCC)nc(OCCNS(=O)(=O)c2cc(C)ccc2C)n1
inactive: growth inhibition [1] 7.46% | growth inhibition [2] 6.54% | viability increase [3] -2.5% | viability [4] 95.3% | inhibition [5] 0.235% | RAM network inhibition [6] 1.53%

COC(=O)c1ccc2[nH]c(C)c(CN3CCCC3)c(=O)c2c1
inactive: growth inhibition [1] -4.34% | growth inhibition [2] 1.2% | viability increase [3] -2.3% | viability [4] 95.3% | inhibition [5] 0.415% | RAM network inhibition [6] 1.59%

CCOC(=O)N1CCN(C(=O)c2oc3ccc(S(=O)(=O)N4CCOCC4)cc3c2C)CC1
inactive: growth inhibition [1] -6.53% | growth inhibition [2] -12.6% | viability increase [3] -4.64% | viability [4] 99.9% | inhibition [5] 2.71% | RAM network inhibition [6] 4.61%

CCN(CC)S(=O)(=O)c1ccc2oc(C(=O)NCC3COc4ccccc4O3)c(C)c2c1 (stereo not drawn)
inactive: growth inhibition [1] -4.71% | growth inhibition [2] 1.48% | viability increase [3] -7.27% | viability [4] 56.5% | inhibition [5] 2.5% | RAM network inhibition [6] 4.96%

O=C(C1CCCN(S(=O)(=O)c2ccc(F)cc2)C1)N(Cc1cccs1)C1CC1 (stereo not drawn)
inactive: growth inhibition [1] -11.5% | growth inhibition [2] -6.14% | viability increase [3] -1.34% | viability [4] 71.7% | inhibition [5] 2.02% | RAM network inhibition [6] 2.87%

Cc1ccc(S(=O)(=O)N2CCN(C(=O)CCC(=O)N3CCc4ccccc43)CC2)cc1
inactive: growth inhibition [1] -2.18% | growth inhibition [2] -5.78% | viability increase [3] -1.16% | viability [4] 99.4% | inhibition [5] -0.03% | RAM network inhibition [6] 2.05%

COCCCNC(=O)c1cn(C)c(=O)c2cc(OC)c(OC)cc12
inactive: growth inhibition [1] -8.69% | growth inhibition [2] -8.96% | viability increase [3] -2.69% | viability [4] 103% | inhibition [5] 1.8% | RAM network inhibition [6] 0.56%

O=C(CSc1nc(-c2ccncc2)nn1CC(=O)N1CCCCC1)NC1CCCC1
inactive: growth inhibition [1] -4.01% | growth inhibition [2] -16.2% | viability increase [3] -4.19% | viability [4] 88% | inhibition [5] 1.07% | RAM network inhibition [6] -1.59%

CCC(C)NC(=O)c1cn(C)c(=O)c2cc(OC)c(OC)cc12 (stereo not drawn)
inactive: growth inhibition [1] -6.39% | growth inhibition [2] -12.4% | viability increase [3] -3.24% | viability [4] 99.7% | inhibition [5] 1.1% | RAM network inhibition [6] 5.28%

CCC(=O)Nc1sc2c(c1C#N)CC(C)(C)NC2(C)C
inactive: growth inhibition [1] -7.39% | growth inhibition [2] -4.29% | viability increase [3] 0.09% | viability [4] 100% | inhibition [5] 1.89% | RAM network inhibition [6] 0.46%

CC(C)(Oc1ccc(Cl)cc1)C(=O)OCC(=O)N1CCCC1
inactive: growth inhibition [1] -8.95% | growth inhibition [2] -11% | viability increase [3] -2.58% | viability [4] 96.5% | inhibition [5] 0.455% | RAM network inhibition [6] -1.13%

COc1ccc(N2C(=O)CCC(C(=O)N3CCCCCC3)C2c2ccc(OC)c(OC)c2)cc1 (stereo not drawn)
inactive: growth inhibition [1] -2.31% | growth inhibition [2] 12.9% | viability increase [3] -1.38% | viability [4] 99% | inhibition [5] 0.735% | RAM network inhibition [6] 4.47%

O=C(Nc1ccc(S(=O)(=O)N2CCOCC2)cc1)C1COc2ccccc2O1 (stereo not drawn)
inactive: growth inhibition [1] -6.88% | growth inhibition [2] -3.29% | viability increase [3] -1.63% | viability [4] 104% | inhibition [5] 0.055% | RAM network inhibition [6] 1.34%

Cc1c(C(=O)NCc2ccc3c(c2)OCO3)oc2ccc(S(=O)(=O)N3CCCC3)cc12
inactive: growth inhibition [1] -2.78% | growth inhibition [2] -4.95% | viability increase [3] -0.63% | viability [4] 66.1% | inhibition [5] 1.78% | RAM network inhibition [6] 4.67%

COc1ccc(S(=O)(=O)Nc2ccc(S(=O)(=O)N3CCOCC3)cc2)cc1
inactive: growth inhibition [1] -3.87% | growth inhibition [2] -1.83% | viability increase [3] -1.49% | viability [4] 101% | inhibition [5] 1.18% | RAM network inhibition [6] 2.87%

O=C(C1CC1)N1CCc2cc(Br)cc(S(=O)(=O)N3CCCCCC3)c21
inactive: growth inhibition [1] -4% | growth inhibition [2] -6.99% | viability increase [3] -3.17% | viability [4] 82.1% | inhibition [5] 1.66% | RAM network inhibition [6] 5.99%

O=C(CCCSc1nc2ccccc2s1)NCc1ccco1
inactive: growth inhibition [1] 1.82% | growth inhibition [2] -1.56% | viability increase [3] -2.85% | viability [4] 86.3% | inhibition [5] 1.28% | RAM network inhibition [6] -0.82%

CCn1cc(C(=O)NCCCOC)c2cc(OC)c(OC)cc2c1=O
inactive: growth inhibition [1] -10.7% | growth inhibition [2] 0.745% | viability increase [3] -2.42% | viability [4] 104% | inhibition [5] 2.5% | RAM network inhibition [6] 3.59%

C=CCn1c(SC(CCO)C(=O)NCc2ccco2)nc2sc3c(c2c1=O)CCC3 (stereo not drawn)
inactive: growth inhibition [1] -8.84% | growth inhibition [2] 0.375% | viability increase [3] -5.67% | viability [4] 84.7% | inhibition [5] 1.2% | RAM network inhibition [6] 5.12%

COc1ccc(S(=O)(=O)N(CCc2ccccc2)CC(=O)N2CCOCC2)cc1
inactive: growth inhibition [1] -7.4% | growth inhibition [2] -6.06% | viability increase [3] -4.39% | viability [4] 96.6% | inhibition [5] 0.965% | RAM network inhibition [6] -0.36%

Cc1ccc(C(=O)NCCNC(=O)CN2CCCC2)cc1
inactive: growth inhibition [1] -7.48% | growth inhibition [2] 3.55% | viability increase [3] -0.66% | viability [4] 103% | inhibition [5] 2.21% | RAM network inhibition [6] 5.7%

COCCNC(=O)C1c2ccccc2C(=O)N(CCOC)C1c1ccc(F)cc1 (stereo not drawn)
inactive: growth inhibition [1] -6.02% | growth inhibition [2] 3.31% | viability increase [3] -2.15% | viability [4] 101% | inhibition [5] 1.29% | RAM network inhibition [6] 0.46%

CCSc1nc2ccccc2n1CC(=O)N1CCOCC1
inactive: growth inhibition [1] -4.23% | growth inhibition [2] 1.08% | viability increase [3] -3.2% | viability [4] 92.4% | inhibition [5] 0.915% | RAM network inhibition [6] 0.98%

CCNc1nc(Oc2ccc(C(=O)OCC)cc2)nc(SC)n1
inactive: growth inhibition [1] -5.11% | growth inhibition [2] 1.57% | viability increase [3] -1.58% | viability [4] 78.9% | inhibition [5] 2.05% | RAM network inhibition [6] 2.82%

O=C(Nc1ccc(F)cc1)c1cc(S(=O)(=O)N2CCCCC2)cs1
inactive: growth inhibition [1] -4.36% | growth inhibition [2] 5.66% | viability increase [3] -2.46% | viability [4] 61.1% | inhibition [5] 2.75% | RAM network inhibition [6] -0.1%

CCCCN1C(=O)C(O)(CC(=O)c2ccco2)c2cc(Br)ccc21 (stereo not drawn)
active: viability [4] 11.5%
inactive: growth inhibition [1] 2.79% | growth inhibition [2] 2.35% | viability increase [3] -6.26% | inhibition [5] -0.765% | RAM network inhibition [6] -1.34%

O=C(CCn1nnc2ccccc21)N1CCC(O)(c2cccc(F)c2)CC1
inactive: growth inhibition [1] -3.14% | growth inhibition [2] -7.45% | viability increase [3] -2.75% | viability [4] 101% | inhibition [5] 2.4% | RAM network inhibition [6] 1.86%

CCCCn1c(=NC(=O)c2ccco2)c(C(=O)OCC)cc2c(=O)n3ccccc3nc21
active: viability [4] 20.3%
inactive: growth inhibition [1] 1.16% | growth inhibition [2] 6.8% | viability increase [3] -6.94% | inhibition [5] 0.795% | RAM network inhibition [6] 1.9%

c1csc(CNc2ncnc3sccc23)c1
inactive: growth inhibition [1] 3.62% | growth inhibition [2] -3.59% | viability increase [3] -2% | viability [4] 62.7% | inhibition [5] 2.05% | RAM network inhibition [6] 4.4%

COc1cc(C(=O)N2CCN(c3cccc(C)c3C)CC2)cc(OC)c1OC
inactive: growth inhibition [1] 0.72% | growth inhibition [2] 9.77% | viability increase [3] -5.32% | inhibition [5] -0.125% | RAM network inhibition [6] 10.1%
active: viability [4] 20.1%

Cc1nc2ccccc2c(=O)n1CCCO
inactive: growth inhibition [1] -2.92% | growth inhibition [2] 0.055% | viability increase [3] -2.52% | viability [4] 96% | inhibition [5] 2.77% | RAM network inhibition [6] 3.03%

CCOC(=O)CNS(=O)(=O)CCN1C(=O)c2ccccc2C1=O
inactive: growth inhibition [1] -8.36% | growth inhibition [2] -4.12% | viability increase [3] 0.26% | viability [4] 94.3% | inhibition [5] 2.52% | RAM network inhibition [6] 0.77%

O=C1N=C(c2ccccc2)C(c2ccccc2)N1 (stereo not drawn)
inactive: growth inhibition [1] -9.57% | growth inhibition [2] 0.595% | viability increase [3] -3.35% | viability [4] 90.8% | inhibition [5] 1.23% | RAM network inhibition [6] 1.06%
